Source: PubChem
The list is not random: actives were taken first. Their share in the collection is about 2.6%.
Vif inh = inhibitors of HIV Vif | HEK293T cells, Vif self-association by quenched fluorescence, imaging, 24 h | inhibition, % at 7.49 µM | AID 602346 | hit rate 0.35% among 340,000; in the data active = inhibition above about 50%, passing the limit was not always enough; inconclusive = no clear call, values can overlap the other calls; inactive = below about 31%
miR122 inh = inhibitors of miR-122 in Huh7 cells. Huh7 miR-122 Renilla luciferase sensor, 48 h; neutral wells = 0, positive control = 100. activation (reporter increase), % at 12.5 µM. hit rate 0.3% among 340,000;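 active = mean replicate activation score at least 90 and every replicate individually at or above 90; inconclusive = only one of the two criteria met; inactive = neither criterion met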;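 note: higher luciferase means less miR-122 activity so hits act as miR-122 inhibitors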
S100A4 inh HTS = blocks human S100A4 binding to myosin IIA peptide | P26447 | S100A4/TAMRA-MyoIIA peptide fluorescence polarization | inhibition, % at 10.7 µM | hit rate 0.14% among 360,000 | AID 652163;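 active = mean inhibition of at least 70% across replicates, with every replicate also reaching that level; inconclusive = mean inhibition reaches 70% but some replicates fall short; inactive = mean inhibition below 70%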
Target sequence (P26447 whole entry, looked up): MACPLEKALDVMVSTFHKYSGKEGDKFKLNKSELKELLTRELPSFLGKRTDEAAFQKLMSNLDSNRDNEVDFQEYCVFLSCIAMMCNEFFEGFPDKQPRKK
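Test system – S100A4 monomer (human) · Compound – single-point compound testing · Schedule – 5 min incubation before reading · Probe or stimulus – TAMRA-labelled myosin IIA heavy-chain peptide probe, 5 nM · Benchmarks – neutral control DMSO, positive control TFP · Medium – Calcium-containing HEPES buffer, pH 7.2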
FN deposition inh = fibronectin deposition inhibition; AH1F fibroblasts, Alexa488-fibronectin deposition fluorescence, overnight; inhibition, % at 12.6 µM; hit rate 0.086% among 350,000; AID 743247;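 active = mean inhibition across replicates of 30% or more, regardless of how many single replicates reach that level; inconclusive = mean under 30% yet at least half of replicates reach 30%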;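 note: positive control wells lacked labelled fibronectin entirely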
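Material: AH1F fibroblasts assembling fluorescent fibronectin matrix; amount: 10000 AH1F cells/well; medium: DMEM, 2% serum; reagent: Alexa488-fibronectin, 24 nM final in well; dosing: single compound dose, delivered by pin transfer; incubation: 1 h adhesion, overnight exposure; detection: fluorescence after three HBSS washes, excitation 485 nm, emission 525 nm; measure: fibronectin deposition inhibition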
HIV Env fusion = HIV envelope-mediated fusion inhibition; HeLa-JRFL Env/CEM21 cell fusion, luciferase; inhibition, % at 12.3 µM; hit rate 1.1% among 360,000;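 active = mean replicate inhibition score of at least 50 and every replicate individually at or above 50; inconclusive = only one of the two criteria met; inactive = mean below 50 and not all replicates reaching 50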;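 note: 0% = plate neutral controls and 100% = maraviroc near 300 nM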
Ecoli rRNA inh = inhibitors of bacterial rRNA selective over humanized ribosomes; E. coli WT GFP vs humanized-ribosome RFP mutants, fluorescence, 24 h; hits give low values; DMSO median 0, no signal -100; GFP signal change (wild-type ribosome), % (concentration not given with the values); hit rate 1.6% among 350,000; AID 720706;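 active = significant combined selectivity score with lowered wild-type GFP, culture density cut under 30%, mutant RFP and density less affected; inactive = any of these conditions unmet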
* = called active by the depositor; u = inconclusive; x = no result given; ! = not active in a repeat; [ ] = dose if it differs, or a comment.

SMILES	Vif inh	miR122 inh	S100A4 inh HTS	FN deposition inh	HIV Env fusion	Ecoli rRNA inh
COc1cc(/C=C2\CCC/C(=C\c3ccc(O)c(OC)c3)C2=O)ccc1O	12	x	-5	11	-10	-12
C[C@H]1CN([C@@H](C)CO)C(=O)c2cccc(NC(=O)C3CC3)c2O[C@@H]1CN(C)Cc1ccc(C(F)(F)F)cc1	x	113*[16.7 µM]	-10	x	-5[16.7 µM]	-5
O=C1NC(CCc2ccccc2)C(=O)N1Cc1ccc(Br)cc1 (stereo not given)	0	x	0	-5	18	9
C[C@@H]1CCCCO[C@@H](CN(C)S(=O)(=O)c2ccc(F)cc2)[C@@H](C)CN([C@H](C)CO)C(=O)c2cc(NC(=O)Nc3ccc4c(c3)OCO4)ccc2O1	x	0[16.7 µM]	0	-6	14[16.7 µM]	0
CCOc1ccc(NC(=O)CN(C)C(=O)c2cc(S(=O)(=O)N3CCCCC3)ccc2Cl)cc1OCC	92*	1	-3	0	2	-3
COCC(=O)Nc1ccc2c(c1)C(=O)N(C)C[C@H](OC)[C@H](C)CN(C(C)=O)[C@@H](C)CO2	x	-6[16.7 µM]	11	-6	2[16.7 µM]	1
COc1ccccc1-c1nc(SCC(=O)Nc2ccccc2)n[nH]1	-9	x	-14	3	-2	-8
COc1cccc(S(=O)(=O)N(C)C[C@H]2Oc3cc(C4=CCCC4)ccc3S(=O)(=O)N([C@H](C)CO)C[C@H]2C)c1	x	10[16.7 µM]	-4	-6	95*[16.7 µM]	3
Cc1oc(-c2cccc(Cl)c2)nc1CN1CCCC(C(=O)NCc2ccco2)C1 (stereo not given)	-4	6	x	-4	7	x
CCOC(=O)Nc1sc(C)nc1-c1ccccc1	6	x	2	x	x	12
O=C(COC(=O)CCC(=O)c1ccccc1)NCCc1ccccc1	3	2	-2	x	8	3
CC1CN(S(=O)(=O)c2cccc(C(=O)NCCCn3ccnc3)c2)CC(C)O1 (stereo not given)	3	-5	x	2	-92	x
CCn1c(C)csc1=NC(=O)c1ccccc1O	0	x	-4	x	x	-23*
O=C(COC(=O)c1cccc(NS(=O)(=O)c2ccc(F)c(F)c2)c1)NC(=O)NC1CCCC1	-25	x	-2	3	9	-36*
CCCCCCCCCCCCCCCC(=O)OCC1OC(n2ccc(N)nc2=O)C(O)C1O (stereo not given)	1	2	1	-7	75*	4
CCCCNC(=O)O[C@H]1C[C@@H]2CCN3C(=O)CCC[C@H]([C@H]1Cc1ccccc1)[C@H]23	-4	x	2	-4	56*	4
C/C(=N\NC(=O)c1cccc(S(=O)(=O)Nc2cccc(Cl)c2)c1)c1cccs1	-2	148*	-5	2	1	-47
CCOC(=O)c1ccccc1NC(=O)COC(=O)C1CC(=O)N(CCc2ccccc2)C1 (stereo not given)	-1	x	-7	-2	-11	6
COc1ccccc1-c1ccc([C@@H]2[C@@H](CO)N(C(=O)C3CC3)C23CN(C(C)=O)C3)cc1	x	x	0	x	x	-1
N=c1c2c(-c3ccccc3)c(-c3ccccc3)n(Cc3ccco3)c2ncn1CCCn1ccnc1	6	-4	-8	13	25	-49
COc1ccc2c3c(n(C)c2c1)[C@@H](CO)N(C(=O)c1ccccn1)CC31CN(C(=O)c2ccccn2)C1	x	x	5	x	5[16.7 µM]	-2
O=C(COc1ccc(Cl)cc1Cl)c1ccc[nH]1	-12	-5	1	-2	6	-31*
O=S(=O)(Nc1ccc(Cl)cc1)c1cccc2nsnc12	6	120*	2	-1	-4	-14
CCOc1ccc2nc(NS(=O)(=O)c3ccc(NC(C)=O)cc3)sc2c1	4	16	x	0	-106	x
CCOC(=O)c1c(Nc2ccc(Cl)cc2)sc(/C=C2\C=Nc3ccccc32)c1O	13	107*!	3	4	-12	15
SMILES	Vif inh	miR122 inh	S100A4 inh HTS	FN deposition inh	HIV Env fusion	Ecoli rRNA inh
Fc1cccc(COc2ccccc2C(=S)N2CCCC2)c1	7	-2	-17	0	-10	-30*
Nc1ccn(C2OC(CO)C(O)C2F)c(=O)n1 (stereo not given)	x	-2	-7	-4	75*	x
COc1cc(/C=N/NC(=O)c2cc(-c3ccc4c(c3)OCO4)n[nH]2)ccc1O	0	x	2	x	-80	-26*
Cc1cccc(/C=C2\Sc3ccc(C(=O)N4CCCCC4)cc3N(C)C2=O)c1	-5	-14	4	1	18	2
COc1ccc(C(=O)Nc2ccc(NC(C)=O)cc2)cc1S(=O)(=O)N1CCCC1	-2	-4	8	2	-7	-33*
COc1ccc(CNCC(O)(c2ccc(Cl)cc2)c2ccc(Cl)cc2)cc1OC	-3	-7	x	21	63*	x
CCOc1ccc(NC2c3ccccc3C(=O)N2Cc2ccc3c(c2)OCO3)cc1 (stereo not given)	-5	48	-1	9	-12	-2
CC(C)NC(=O)N(C)C[C@@H]1Oc2cc(C#Cc3cccc(F)c3)ccc2S(=O)(=O)N([C@H](C)CO)C[C@H]1C	x	10[16.7 µM]	-2	15	28[16.7 µM]	-1
CCN1C(=O)[C@H]2[C@@H](c3ccc(C)cc3)N3C(=O)N(c4ccc(C(F)(F)F)cc4)C(=O)[C@@]3(CC(C)C)[C@H]2C1=O	-6	-3	-1	-5	115*	-2
O=C1CCCS(=O)(=O)c2ccccc21	9	172*	3	-2	10	x
O=C(NC1CCCC1)C(c1ccncc1)N(Cc1ccccc1)C(=O)c1ccc(-c2ccccc2)[nH]1 (stereo not given)	-4	x	x	2	-29	x
COc1cccc(CNC(=O)C[C@H]2CC[C@H](NS(=O)(=O)c3ccccc3OC)[C@H](CO)O2)c1	x	x	6	x	2[16.7 µM]	-1
CN1C(=O)/C(=C/c2cccc(Cl)c2)Sc2ccc(C(=O)N3CCCC3)cc21	x	x	-1	6	8	-35*
C[C@@H]1CN([C@H](C)CO)C(=O)c2cc(NS(=O)(=O)c3ccccc3)ccc2O[C@@H](C)CCCCO[C@H]1CN(C)S(=O)(=O)c1ccc(F)cc1	x	-6[16.7 µM]	-7	x	-43[16.7 µM]	-5
COC(=O)C[C@@H]1CC[C@H]2[C@@H](COc3ccc(NS(=O)(=O)c4ccccc4Cl)cc3C(=O)N2C)O1	x	x	-46	-16	4[16.7 µM]	-1
COc1ccccc1-c1c(-c2ccc(O)cc2O)n[nH]c1C(F)(F)F	-23	-3	-2	-2	93*	-15
C/C=C/c1ccc([C@@H]2[C@H](CO)N(CC3CC3)[C@H]2CNC(=O)c2ccccc2)cc1	x	-21[16.7 µM]	-3	8	x	2
O=C(CSc1nc2ccc([N+](=O)[O-])cc2[nH]1)NC1CCCCC1	-18	3	-4	x	x	x
CCOc1ccccc1N1CCN(C(=S)NCc2ccccc2)CC1	22	-4	-1	-6	49	-22*
N#Cc1ccccc1CSc1nc2ccc(NC(=O)c3ccccc3C(=O)O)cc2s1	6	-1	-2	0	14	-23*
